From ChEMBL document CHEMBL1157307, “Bioassay for the identification of natural product-based activators of peroxisome proliferator-activated receptor-gamma (PPARgamma): the marine sponge metabolite psammaplin A activates PPARgamma and induces apoptosis in human breast tumor cells” (J Nat Prod, 2006)
Each block holds one compound with its values, some of them ahead of it. Activity calls are given as the source filed them. The calls are words filed in the database; no cut-off is given here.

How the values were obtained:
MCF7 [1] = assay: Antiproliferative activity against human MCF7 cells at 30 uM after 8 hrs by neutral red method; assay type: functional
Procedure, shortened: (§1)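 Short exposure: MCF-7 cells treated at 3, 10 or 30 µM for 1, 2, 4 or 8 h. Then washed twice with serum-free medium and grown 96 h in medium with 10% FCS, compound-free. Neutral red absorbance at 540 nm, corrected at 630 nm. Triplicate.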

[2] = target: T1, Peroxisome proliferator-activated receptor gamma (Homo sapiens) (UniProt P37231); assay: Activation of PPARgamma transfected in human MCF7 cells at 10 uM after 48 hrs by luciferase reporter gene assay; assay type: cell-based
T1 sequence (whole entry): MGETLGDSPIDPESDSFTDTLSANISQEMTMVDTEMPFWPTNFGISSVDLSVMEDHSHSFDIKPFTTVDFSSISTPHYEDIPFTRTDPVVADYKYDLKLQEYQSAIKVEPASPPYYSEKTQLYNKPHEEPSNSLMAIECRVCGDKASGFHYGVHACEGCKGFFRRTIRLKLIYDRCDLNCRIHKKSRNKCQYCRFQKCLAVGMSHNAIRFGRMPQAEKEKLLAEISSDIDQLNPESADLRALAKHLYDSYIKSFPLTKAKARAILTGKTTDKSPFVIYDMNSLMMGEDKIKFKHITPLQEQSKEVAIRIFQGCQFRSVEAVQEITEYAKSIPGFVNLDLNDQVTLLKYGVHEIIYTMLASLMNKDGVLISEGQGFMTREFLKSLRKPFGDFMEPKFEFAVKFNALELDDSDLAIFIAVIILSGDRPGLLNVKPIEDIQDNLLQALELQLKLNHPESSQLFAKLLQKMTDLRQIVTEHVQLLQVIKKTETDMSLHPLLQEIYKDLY
Procedure, shortened: (§2)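 MCF-7 or MDA-MB-231 cells grown in DMEM/F12 with 10% FCS at 37 °C, 5% CO2. Electroporated with pPPRE-aP2-tk-luc reporter (50 µg/mL) plus rat PPARγ construct pCMV-rPPARγ (10 µg/mL). Seeded 20,000 cells/well and left 20 h. Compound added in serum-free medium for 24 or 48 h. Cells lysed and luciferase read. Runs done in triplicate or quadruplicate.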

[3] = target: T1, Peroxisome proliferator-activated receptor gamma (Homo sapiens); assay: Activation of PPARgamma transfected in human MCF7 cells at 10 uM by luciferase reporter gene assay; assay type: cell-based; procedure, shortened: as §2
[4] = target: T2, Peroxisome proliferator-activated receptor gamma (Homo sapiens, UniProt P37231); assay: Activation of PPARgamma transfected in human MCF7 cells by luciferase reporter gene assay; assay type: cell-based
T2 sequence (P37231 whole entry): T1 sequence (whole entry)

T47D [5] = assay: Induction of apoptosis in human T47D cells assessed as chromosome fragmentation at 10 uM after 8 hrs by fluorescent microscopy
MCF7 [6] = assay: Antiproliferative activity against human MCF7 cells at 10 uM after 48 hrs by neutral red method; assay type: functional
Procedure, shortened: (§3)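 MCF-7 cells plated as for the reporter assay (20,000/well, 20 h), then exposed 48 h to compound added in serum-free DMEM/F12. Viability read by neutral red uptake as absorbance at 540 nm, corrected at 630 nm. Triplicate, mean ± SD.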

MCF7 [7] = assay: Antiproliferative activity against human MCF7 cells at 10 uM up to 8 hrs by neutral red method; assay type: functional, cell-based; procedure, shortened: as §1
MCF7 [8] = assay: Antiproliferative activity against human MCF7 cells by neutral red method; assay type: functional, cell-based; procedure, shortened: as §3
NCI-H1299 = assay: Activation of p21 promoter in human H1299 cells by reporter assay; assay type: functional, cell-based
MCF7 [9] = assay: Induction of apoptosis in human MCF7 cells assessed as chromosome fragmentation at 10 uM after 8 hrs by fluorescent microscopy; assay type: functional, cell-based
Procedure, shortened: (§4)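 MCF-7 cells seeded at 80,000/well on coverslips and grown 16 h. Compound added (10 µM final) in an equal volume of serum-free medium; 30 nM taxol as control. After 4, 8 or 16 h, cells fixed in MeOH, washed in PBS and mounted in DAPI. Fragmented nuclei scored by fluorescence at 400×.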

T47D [10] = assay: Induction of apoptosis in human T47D cells assessed as chromosome fragmentation at 10 uM after 16 hrs by fluorescent microscopy
[11] = Inhibition of HDAC by cell-free enzyme assay
MCF7 [12] = assay: Induction of apoptosis in human MCF7 cells assessed as chromosome fragmentation at 10 uM after 16 hrs by fluorescent microscopy; assay type: functional, cell-based; procedure, shortened: as §4
[13] = target: T1, Peroxisome proliferator-activated receptor gamma (Homo sapiens); assay: Activation of GAL4 fused human PPARgamma ligand binding domain transfected in african green monkey CV1 cells at 10 uM by CAT reporter assay; assay type: cell-based; conditions: CV-1
[14] = target: T1, Peroxisome proliferator-activated receptor gamma (Homo sapiens); assay: Activation of PPARgamma transfected in human MDA-MB-231 cells at 100 to 300 uM after 48 hrs by luciferase reporter gene assay; assay type: cell-based; procedure, shortened: as §2
[15] = target: T1, Peroxisome proliferator-activated receptor gamma (Homo sapiens); assay: Activation of PPARgamma transfected in human MCF7 cells at 100 to 300 uM after 48 hrs by luciferase reporter gene assay; assay type: cell-based; procedure, shortened: as §2
MCF7 [16] = assay: Induction of apoptosis in human MCF7 cells assessed as chromosome fragmentation at 30 uM by fluorescent microscopy; assay type: functional, cell-based; conditions: TDE = time-dependent effect

- Activity [2]: Active
- Activity [3]: Active
- EC50 [4]: 5.7 µM
- IC50 (MCF7 [8]): 5 µM
- IC50 [11]: 0.0042 µM
Structure (SMILES): O=C(NCCSSCCNC(=O)/C(Cc1ccc(O)c(Br)c1)=N/O)/C(Cc1ccc(O)c(Br)c1)=N/O [PSAMMAPLIN A]
- Activity (MCF7 [1]): 36%
- Activity (T47D [5]): Active
- Activity (MCF7 [6]): 62%
- Activity (MCF7 [7]): inactive
- AC50 (NCI-H1299): 7.5 µM
- Activity (MCF7 [9]): Active
- Activity (T47D [10]): Active
- Activity (MCF7 [12]): Active

- Activity [13]: Active
Structure (SMILES): CC1(COc2ccc(CC3SC(=O)NC3=O)cc2)CCCCC1 (configuration not stated)

- Activity [14]: inactive
- Activity [15]: inactive
Structure (SMILES): COc1ccc2c(c1)c(CC(=O)O)c(C)n2C(=O)c1ccc(Cl)cc1

Structure (SMILES): CC(=O)O[C@H]1C(=O)[C@@]2(C)[C@H]([C@H](OC(=O)c3ccccc3)[C@]3(O)C[C@H](OC(=O)[C@H](O)[C@@H](NC(=O)c4ccccc4)c4ccccc4)C(C)=C1C3(C)C)[C@]1(OC(C)=O)CO[C@@H]1C[C@@H]2O
- Activity (MCF7 [16]): tde
